Calls of active or inactive are those of the source. The calls are words filed in the database; no cut-off is given here.
How the values were obtained:
[1] = Antitumor activity against mouse early Lewis lung carcinoma allografted in BDF1 mouse assessed as increase in host life span at 315 mg/kg, ip administered as single dose on 1 or 2 days post-tumor implantation; format: functional; conditions: route intraperitoneal
In short: (§1)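 BDF1 mice (C57Blk/6 × DBA/2) implanted sc by trocar with ~40 mg Lewis lung tumor fragments from bacteriologically sterile donor tumors. Single ip dose on day 1 or 2, as a solution or suspension in water (CMC or gum acacia) or saline (HPC or Tween 80). Read-out is […]. Same-dose toxicity controls were run in nontumor-bearing mice.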

[2] = Antitumor activity against mouse early Lewis lung carcinoma allografted in BDF1 mouse assessed as time delay in tumor growth at 210 mg/kg, ip administered as single dose on 1 or 2 days post-tumor implantation; format: functional; conditions: route intraperitoneal
In short: (§2)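 BDF1 mice (C57Blk/6 × DBA/2) implanted sc by trocar with ~40 mg Lewis lung tumor fragments from bacteriologically sterile donors. A single ip dose was given on day 1 or 2, as a solution or suspension in water or saline with suspending agent, at ≤0.5 ml. Tumors were measured by caliper at least twice weekly, with weight = ab²/2. Delay was taken as the days for the tumor to reach 1 g.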

Mus musculus [3] = assay: Antitumor activity against mouse advanced Lewis lung carcinoma allografted in ip dosed BDF1 mouse assessed as disease cure administered as single dose on day 6 or 7 post-tumor implantation; format: functional, organism-based
In short: (§3)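 BDF1 mice (C57Blk/6 × DBA/2) implanted sc by trocar with Lewis lung tumor fragments of about 40 mg, taken only from bacteriologically sterile donor tumors. Mice bearing tumors of about 400 mg (day 6-7) were selected. Each received a single ip dose on day 7, at or below the LD10 in normal mice. Groups were of 10 mice. Tumor weight was taken from calipers as w = ab²/2, measured at least twice weekly. Matched non-tumor mice served as toxicity controls.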

[4] = Antitumor activity against mouse early Lewis lung carcinoma allografted in BDF1 mouse assessed as time delay in tumor growth at 315 mg/kg, ip administered as single dose on 1 or 2 days post-tumor implantation; format: functional; conditions: route intraperitoneal; in short: as §2
Mus musculus [5] = assay: Antitumor activity against mouse advanced Lewis lung carcinoma allografted in BDF1 mouse assessed as disease cure at 316 mg/kg, ip administered as single dose on 7th day post-tumor implantation measured for 80 days post-drug treatment; format: functional, organism-based; design: dose 316 mg/kg; in short: as §3
[6] = Antitumor activity against mouse advanced Lewis lung carcinoma allografted in BDF1 mouse assessed as increase in host life span at 316 mg/kg, ip administered as single dose on 7th day post-tumor implantation; format: functional; conditions: route intraperitoneal
In short: (§4)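 BDF1 mice (C57Blk/6 × DBA/2) implanted sc by trocar with about 40 mg Lewis lung tumor fragments from bacteriologically sterile donors. Advanced-disease groups held tumors of about 400 mg by day 6-7, sized by caliper (w = ab²/2). Single ip injection on day 7, in water or saline vehicle, at or below the LD10 in normal mice. Tumors measured at least twice weekly.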

Mus musculus [7] = assay: Antitumor activity against mouse advanced Lewis lung carcinoma allografted in ip dosed BDF1 mouse assessed as complete regression of established tumor administered as single dose on day 6 or 7 post-tumor implantation; format: functional, organism-based; in short: as §3
[8] = Antitumor activity against mouse early Lewis lung carcinoma allografted in BDF1 mouse assessed as increase in host life span at 210 mg/kg, ip administered as single dose on 1 or 2 days post-tumor implantation; format: functional; conditions: route intraperitoneal; in short: as §1
[9] = Ratio of ED50 for antitumor activity against mouse L1210 cells allografted in ip dosed mouse to LD10 for mouse
[10] = Antitumor activity against mouse early Lewis lung carcinoma allografted in ip dosed BDF1 mouse assessed as disease cure administered as single dose on 1 or 2 days post-tumor implantation measured for 80 days post-drug treatment; format: functional
In short: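 BDF1 mice implanted sc by trocar with ~40 mg Lewis lung fragments from sterile donor tumors. A single ip dose was given on day 1 or 2 after implant, in water or saline vehicle. Cures were scored in animals observed for at least 80 days after treatment. Drug-toxicity controls were matched non-tumor-bearing mice monitored for body weight and deaths.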

Mus musculus [11] = assay: Antitumor activity against mouse advanced Lewis lung carcinoma allografted in BDF1 mouse assessed as complete regression of established tumor at 60 mg/kg, ip administered as single dose on 7th day post-tumor implantation; format: functional, organism-based; design: dose 60 mg/kg; in short: as §3
[12] = Antitumor activity against mouse early Lewis lung carcinoma allografted in BDF1 mouse assessed as time delay in tumor growth at 40 mg/kg, ip administered as single dose on 1 or 2 days post-tumor implantation; format: functional; conditions: route intraperitoneal; in short: as §2
Mus musculus [13] = assay: Antitumor activity against mouse advanced Lewis lung carcinoma allografted in BDF1 mouse assessed as complete regression of established tumor at 40 mg/kg, ip administered as single dose on 7th day post-tumor implantation; format: functional, organism-based; design: dose 40 mg/kg; in short: as §3
Mus musculus [14] = assay: Antitumor activity against mouse advanced Lewis lung carcinoma allografted in BDF1 mouse assessed as disease cure at 40 mg/kg, ip administered as single dose on 7th day post-tumor implantation measured for 80 days post-drug treatment; format: functional, organism-based; design: dose 40 mg/kg; in short: as §4
[15] = Antitumor activity against mouse early Lewis lung carcinoma allografted in BDF1 mouse assessed as increase in host life span at 60 mg/kg, ip administered as single dose on 1 or 2 days post-tumor implantation; format: functional; conditions: route intraperitoneal; in short: as §1
[16] = Antitumor activity against mouse advanced Lewis lung carcinoma allografted in BDF1 mouse assessed as increase in host life span at 40 mg/kg, ip administered as single dose on 7th day post-tumor implantation; format: functional; conditions: route intraperitoneal; in short: as §4
[17] = Antitumor activity against mouse early Lewis lung carcinoma allografted in BDF1 mouse assessed as increase in host life span at 40 mg/kg, ip administered as single dose on 1 or 2 days post-tumor implantation; format: functional; conditions: route intraperitoneal; in short: as §1
Mus musculus [18] = assay: Antitumor activity against mouse advanced Lewis lung carcinoma allografted in BDF1 mouse assessed as disease cure at 60 mg/kg, ip administered as single dose on 7th day post-tumor implantation measured for 80 days post-drug treatment; format: functional, organism-based; design: dose 60 mg/kg; in short: as §3
[19] = Antitumor activity against mouse advanced Lewis lung carcinoma allografted in BDF1 mouse assessed as increase in host life span at 60 mg/kg, ip administered as single dose on 7th day post-tumor implantation; format: functional; conditions: route intraperitoneal; in short: as §4
[20] = Antitumor activity against mouse early Lewis lung carcinoma allografted in BDF1 mouse assessed as time delay in tumor growth at 60 mg/kg, ip administered as single dose on 1 or 2 days post-tumor implantation; format: functional; conditions: route intraperitoneal; in short: as §2
[21] = Antitumor activity against mouse advanced Lewis lung carcinoma allografted in ip dosed BDF1 mouse assessed as increase in host lifespan administered as single dose on day 6 or 7 post-tumor implantation; format: functional
In short: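 Advanced Lewis lung model: about 40 mg fragments implanted sc by trocar into BDF1 mice, and mice with tumors of about 400 mg (day 6-7) selected. Tumor weight from calipers, w = ab²/2. Agent given as one ip dose in distilled water or physiological saline. Nontumor-bearing mice received matching doses as toxicity controls.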

[22] = Antitumor activity against mouse early Lewis lung carcinoma allografted in BDF1 mouse assessed as time delay in tumor growth at 57 mg/kg, ip administered as single dose on 1 or 2 days post-tumor implantation; format: functional; conditions: route intraperitoneal; in short: as §2
[23] = Antitumor activity against mouse advanced Lewis lung carcinoma allografted in BDF1 mouse assessed as increase in host life span at 55 mg/kg, ip administered as single dose on 7th day post-tumor implantation; format: functional; conditions: route intraperitoneal; in short: as §4
[24] = Antitumor activity against mouse early Lewis lung carcinoma allografted in BDF1 mouse assessed as increase in host life span at 38 mg/kg, ip administered as single dose on 1 or 2 days post-tumor implantation; format: functional; conditions: route intraperitoneal; in short: as §1
Mus musculus [25] = assay: Antitumor activity against mouse advanced Lewis lung carcinoma allografted in BDF1 mouse assessed as disease cure at 55 mg/kg, ip administered as single dose on 7th day post-tumor implantation measured for 80 days post-drug treatment; format: functional, organism-based; design: dose 55 mg/kg; in short: as §3
Mus musculus [26] = assay: Antitumor activity against mouse advanced Lewis lung carcinoma allografted in BDF1 mouse assessed as complete regression of established tumor at 55 mg/kg, ip administered as single dose on 7th day post-tumor implantation; format: functional, organism-based; design: dose 55 mg/kg; in short: as §3
[27] = Antitumor activity against mouse early Lewis lung carcinoma allografted in BDF1 mouse assessed as time delay in tumor growth at 38 mg/kg, ip administered as single dose on 1 or 2 days post-tumor implantation; format: functional; conditions: route intraperitoneal; in short: as §2
[28] = Antitumor activity against mouse early Lewis lung carcinoma allografted in BDF1 mouse assessed as increase in host life span at 57 mg/kg, ip administered as single dose on 1 or 2 days post-tumor implantation; format: functional; conditions: route intraperitoneal; in short: as §1
[29] = Antitumor activity against mouse early Lewis lung carcinoma allografted in BDF1 mouse assessed as time delay in tumor growth at 152 mg/kg, ip administered as single dose on 1 or 2 days post-tumor implantation; format: functional; conditions: route intraperitoneal; in short: as §2
[30] = Antitumor activity against mouse early Lewis lung carcinoma allografted in BDF1 mouse assessed as time delay in tumor growth at 67 mg/kg, ip administered as single dose on 1 or 2 days post-tumor implantation; format: functional; conditions: route intraperitoneal; in short: as §2
[31] = Antitumor activity against mouse early Lewis lung carcinoma allografted in BDF1 mouse assessed as increase in host life span at 67 mg/kg, ip administered as single dose on 1 or 2 days post-tumor implantation; format: functional; conditions: route intraperitoneal; in short: as §1
[32] = Antitumor activity against mouse early Lewis lung carcinoma allografted in BDF1 mouse assessed as increase in host life span at 152 mg/kg, ip administered as single dose on 1 or 2 days post-tumor implantation; format: functional; conditions: route intraperitoneal; in short: as §1
[33] = Antitumor activity against mouse advanced Lewis lung carcinoma allografted in BDF1 mouse assessed as increase in host life span at 171 mg/kg, ip administered as single dose on 7th day post-tumor implantation; format: functional; conditions: route intraperitoneal; in short: as §4
[34] = Antitumor activity against mouse advanced Lewis lung carcinoma allografted in BDF1 mouse assessed as increase in host life span at 36 mg/kg, ip administered as single dose on 7th day post-tumor implantation; format: functional; conditions: route intraperitoneal; in short: as §4
[35] = Antitumor activity against mouse early Lewis lung carcinoma allografted in BDF1 mouse assessed as increase in host life span at 36 mg/kg, ip administered as single dose on 1 or 2 days post-tumor implantation; format: functional; conditions: route intraperitoneal; in short: as §1
[36] = Antitumor activity against mouse early Lewis lung carcinoma allografted in BDF1 mouse assessed as increase in host life span at 24 mg/kg, ip administered as single dose on 1 or 2 days post-tumor implantation; format: functional; conditions: route intraperitoneal; in short: as §1
[37] = Antitumor activity against mouse early Lewis lung carcinoma allografted in BDF1 mouse assessed as time delay in tumor growth at 24 mg/kg, ip administered as single dose on 1 or 2 days post-tumor implantation; format: functional; conditions: route intraperitoneal; in short: as §2
[38] = Antitumor activity against mouse early Lewis lung carcinoma allografted in BDF1 mouse assessed as time delay in tumor growth at 36 mg/kg, ip administered as single dose on 1 or 2 days post-tumor implantation; format: functional; conditions: route intraperitoneal; in short: as §2

## CC(C)(C)[C@H]1CC[C@H](NC(=O)N(CCCl)N=O)CC1
[1]
  ILS at 315 mg/kg: 19%
[2]
  Time: 4.1 days
Mus musculus [3]
  Activity: inactive
[4]
  Time: 22 days
Mus musculus [5]
  Activity: inactive
[6]
  ILS at 316 mg/kg: 41%
Mus musculus [7]
  inhibition: Active
[8]
  ILS at 210 mg/kg: 24%
[9]
  Ratio: 0.6
[10]
  Activity: 10%

## O=NN(CCCl)C(=O)N[C@H]1CC[C@H](CCl)CC1
Mus musculus [11]
  inhibition: inactive
[12]
  Time: 5.2 days
Mus musculus [13]
  inhibition: inactive
Mus musculus [14]
  Activity: inactive
[15]
  ILS at 60 mg/kg: 87%
Mus musculus [3]
  Activity: inactive
Mus musculus [7]
  inhibition: inactive
[16]
  ILS at 40 mg/kg: 51%
[17]
  ILS at 40 mg/kg: 74%
Mus musculus [18]
  Activity: inactive
[19]
  ILS at 60 mg/kg: 109%
[9]
  Ratio: 0.6
[20]
  Time: 4.3 days
[10]
  Activity: 10%
[21]
  ILS: >25%

## O=NN(CCCl)C(=O)N[C@H]1CCCC[C@@H]1Cl (relative stereo)
[22]
  Time: 2.5 days
[23]
  ILS at 55 mg/kg: 18%
[24]
  ILS at 38 mg/kg: 43%
Mus musculus [25]
  Activity: inactive
Mus musculus [3]
  Activity: inactive
Mus musculus [26]
  inhibition: inactive
Mus musculus [7]
  inhibition: inactive
[27]
  Time: 3.3 days
[9]
  Ratio: 0.6
[10]
  Activity: 10%
[21]
  ILS: >25%
[28]
  ILS at 57 mg/kg: 38%

## O=NN(CCCl)C(=O)N[C@H]1CC[C@H](NC(=O)N(CCCl)N=O)CC1
[29]
  Time: 4 days
Mus musculus [3]
  Activity: Active
[30]
  Time: 2 days
[31]
  ILS at 67 mg/kg: 34%
[9]
  Ratio: 0.3
[32]
  ILS at 152 mg/kg: 41%
[10]
  Activity: 10%
[33]
  ILS at 171 mg/kg: 146%

## C[C@H]1CC[C@H](NC(=O)N(CCCl)N=O)CC1
Mus musculus [3]
  Activity: Active
[34]
  ILS at 36 mg/kg: 46%
[35]
  ILS at 36 mg/kg: 44%
[36]
  ILS at 24 mg/kg: 37%
[37]
  Time: 6.5 days
[9]
  Ratio: 0.4
[10]
  Activity: >50%
[38]
  Time: 14 days

Reference: ChEMBL document CHEMBL3271979, “Inhibition of solid tumors by nitrosoureas. 1. Lewis lung carcinoma” (1977)
